Published values gathered from unrelated publications.
PIP5K1A: Phosphatidylinositol 4-phosphate 5-kinase type-1 alpha (PIP5K1A, Homo sapiens, UniProt Q99755)
KDR: Vascular endothelial growth factor receptor 2 (KDR, Homo sapiens, UniProt P35968)

SMILES | target | test | setting | measurement | value
Cc1cc(S(=O)(=O)N[C@H]2CC[C@H](CN3CCN(c4ccc(C5CCC(=O)NC5=O)cc4F)CC3)CC2)ccc1Nc1ncc(C(F)(F)F)c(N2CCC[C@](C)(O)C2)n1 (stereo partly drawn) | PIP5K1A | binding, competition with immobilised ligand | 1 µM | remaining binding | 70%
Cc1cc(O)c(-c2ccc([C@@H](C)CN(C)C)cc2)c2c1[nH]c(=O)c1sccc12 | Serine/threonine-protein kinase Nek4 (NEK4, Homo sapiens, UniProt P51957) | enzyme activity, inhibitor | 0.1 µM | inhibition | 0.965%
CC(=O)ON=C1C=CC(=C(C#N)c2ccccc2)C=C1 | Glycogen synthase kinase-3 beta (GSK3B, Homo sapiens, UniProt P49841) | enzyme activity, inhibitor, ADP detection | 20 µM | activity vs control | 82%
COc1ccc(-c2cc(=O)c3c(O)cc(O[C@@H]4O[C@H](CO[C@@H]5O[C@@H](C)[C@H](O)[C@@H](O)[C@H]5O)[C@@H](O)[C@H](O)[C@H]4O)cc3o2)cc1O | KDR | enzyme activity, inhibitor, TR-FRET | 40 µM | inhibition | 51.5%
CNS(=O)(=O)c1ccc(Nc2ncc(C(F)(F)F)c(N3CCC[C@](C)(O)C3)n2)c(C)c1 | PIP5K1A | binding, competition with immobilised ligand | 1 µM | remaining binding | 100%
COc1ccc2oc(-c3ccc4nc(N)oc4c3)c/c(=N\c3ccccc3NC(=O)CCN)c2c1 | Activin receptor type-1-like (ACVRL1, Homo sapiens, UniProt P37023) | binding | 1 µM | remaining binding | 106%
CC(C)c1ccc(Sc2ccc3nnc(C(F)(F)F)n3n2)cc1 | Glutamate NMDA receptor; Grin1/Grin2a (Grin1/Grin2a, Rattus norvegicus, UniProt P35439+Q00959) | ion current, two-electrode voltage clamp | 30 µM, oocytes | remaining activity | 97%
CCN1/C(=C/C(C)=O)Sc2ccc(F)cc21 | Vasopressin V1b receptor (AVPR1B, Homo sapiens, UniProt P47901) | ligand displacement, radioligand | 10 µM | inhibition | 2.63%
CC1=C(/C=C/C(C)=C/C=C/C(C)=C/C=C/C=C(C)/C=C/C=C(C)/C=C/C2=C(C)CCCC2(C)C)C(C)(C)CCC1 | KDR | enzyme activity, inhibitor, TR-FRET | 40 µM | inhibition | -6.3%
C1=C/COCc2cc(ccc2OCCN2CCCC2)Nc2nccc(n2)-c2cccc(c2)COC/1 | 1-phosphatidylinositol 3-phosphate 5-kinase (PIKFYVE, Homo sapiens, UniProt Q9Y2I7) | cell-free assay | 0.1 µM | remaining signal | 17%
CCCCC(=O)Nc1ccc(-c2ccc3ncn(CCC)c(=O)c3c2)cn1 | Interleukin-1 receptor-associated kinase 3 (IRAK3, Homo sapiens, UniProt Q9Y616) | binding, competition with immobilised ligand | 0.5 µM | remaining binding | 99%
CC(=O)/C=C/C=C(C)/C=C/C1=C(C)CC(O)CC1(C)C (stereo in doubt) | D14 (Oryza sativa, UniProt Q10QA5) | thermal stability, DSF | 10 µM | ΔTm | 2.75 °C
